Records with an inconclusive call do not appear.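 The calls were made as follows, unless noted: active = viability increase at or above a cutoff of the median across tested compounds plus 3 SD (cut at about 8.5% in these data, passing the limit was not always enough); inconclusive = some gains above the cutoff, reason not given; inactive = the rest.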
Key:
[1] = OD615 S. cerevisiae growth inhibition, permissive medium, pilot counter-assay, permissive growth control for S. cerevisiae lifespan shortening project (AID 705;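 active = growth inhibition above 25% in both replicates, a cutoff set 3 SD above the mean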); conditions: OD615, 24 h, at 10 µM, active compounds read high
How it was run: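 assay system = Saccharomyces cerevisiae strain carrying genetically modified DeaD replicative-lifespan system | technique = absorbance (optical density) at 615 nm | buffer or medium = permissive raffinose/galactose medium | timing = cells pre-grown 4 h, then 24 h compound exposure, 30 °C humidified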

[2] = Restrictive medium S. cerevisiae growth inhibition, OD615, pilot screen of yeast lifespan reduction project, restrictive growth control (AID 706;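 active = growth inhibition above a set limit, 3 SD over mean compound inhibition, in both replicates, cut at about 43% in these data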;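 also: modified DeaD lifespan yeast strain shifted to restrictive glucose medium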); conditions: OD615, 48 h, at 10 µM, active compounds read high
How it was run: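 System: modified S. cerevisiae. Buffer or medium: CSMM-D glucose medium. Incubation: 4 h pre-growth plus 48 h compound exposure, 30 °C. Detection: absorbance (optical density) measured at 615 nm.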

[3] = viability gain of MRP-1-high H69AR cells under doxorubicin, pilot screen, MRP-1 activator project, CellTiter-Glo, duplicate (AID 807); conditions: H69AR viability with doxorubicin, CellTiter-Glo luminescence; at 10 µM; active compounds read high;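 also: compound pretreatment 18-22 h then 72 h combined with doxorubicin; 0% = doxorubicin alone and 100% = vehicle without doxorubicin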
[4] = growth suppression of beta-catenin knockout HCT116, pilot screen, human colon tumor cells (AID 823;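 active = cell viability at or below a set limit in both duplicate runs, the limit being the all-compound median minus 4 SD, cut at about 23% in these data, passing the limit was not always enough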;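 also: 0% = wells killed by 20 µM Hyamine and 100% = untreated DMSO cell wells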); conditions: CellTiter-Glo, 60 h, at 10 µM, active compounds read low
[5] = growth suppression of PTEN-deleted HCT116, pilot screen, cell-based, HCT116 clonal line, CellTiter-Glo (AID 824;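 active = viability at or below 27.92% in each of two runs, the all-compound median minus 4 SD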;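 also: 0% = 20 µM Hyamine control and 100% = vehicle cell control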); conditions: 60 h, at 10 µM, active compounds read low
[6] = inhibitors of the yeast RAM network, pilot screen, dse1pr::URA3 reporter, 5-FOA selection (AID 869;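 active = inhibition over a set limit, the all-compound mean plus 3 SD, in both replicate runs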;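 also: 0% = DMSO wells with no growth and 100% = 10 µM 1-NA-PP1 with full growth; RAM network block rescues cells from 5-FOA so hits raise OD615 growth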); conditions: S. cerevisiae dse1pr::URA3 5-FOA growth, OD615, 2 d; at 10 µM; active compounds read high; strain carries analog-sensitive mutant Cbk1 kinase
[7] = RAM signaling pathway blockade in yeast – S. cerevisiae, Pdr1DBD-CYC8 efflux-inhibited sensitized strain, primary screen (AID 1298;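 active = RAM network inhibition above 8.4% in each of two replicates, 3 SD over the compound average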;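 also: 0% = DMSO untreated cells without growth and 100% = 10 µM 1-NA-PP1 full growth; higher means more yeast growth rescued from 5-FOA killing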); conditions: S. cerevisiae cbk1-as DSE1-URA3 strain, 5-FOA growth OD615, 2 d; at 50 µM; active compounds read high

Cc1ccc(C2CC(c3ccco3)n3nc(N)nc3N2)cc1 (stereo unspecified)
inactive: growth inhibition [1] 4.36% | growth inhibition [2] 11.9% | viability increase [3] -1.44% | viability [4] 96.5% | viability [5] 99.8% | inhibition [6] -1.15% | RAM network inhibition [7] 3.41%

CC1Cc2ccccc2N1C(=O)c1ccc2snnc2c1 (stereo unspecified)
inactive: growth inhibition [1] -1.7% | growth inhibition [2] -9.59% | viability increase [3] -3.96% | viability [4] 95% | viability [5] 96.8% | inhibition [6] 0.79% | RAM network inhibition [7] 6.74%

O=C(NCCCN1CCc2ccccc2C1)C1CCN(c2nnc(-n3cccc3)s2)CC1
inactive: growth inhibition [1] 2.54% | growth inhibition [2] -1.29% | viability increase [3] -3.55% | viability [4] 82.2% | viability [5] 79.4% | inhibition [6] 2.08% | RAM network inhibition [7] 5.45%

CC(C)Cc1cc(C(=O)Nc2cc(Cl)ccc2Cl)no1
inactive: growth inhibition [1] -14.2% | growth inhibition [2] -0.125% | viability increase [3] -2.35% | viability [4] 104% | viability [5] 98% | inhibition [6] 3.71% | RAM network inhibition [7] 1.67%

CCOC(=O)c1cnc2c(C#N)c(C)nn2c1-c1ccccc1
inactive: growth inhibition [1] -5.3% | growth inhibition [2] 0.945% | viability increase [3] -0.99% | viability [4] 94% | viability [5] 92.7% | inhibition [6] 1.69% | RAM network inhibition [7] 3.66%

O=C(c1ccccc1Cl)N1CCC(c2nc3c(nnn3Cc3ccco3)c(=O)[nH]2)CC1
inactive: growth inhibition [1] -6.62% | growth inhibition [2] -11.1% | viability increase [3] -4.32% | viability [4] 92.5% | viability [5] 87.3% | inhibition [6] 0.69% | RAM network inhibition [7] 3.74%

O=C(O)CC1Sc2ccccc2NC1=O (stereo unspecified)
inactive: growth inhibition [1] -7.26% | growth inhibition [2] 0.575% | viability increase [3] -1.79% | viability [4] 90.2% | viability [5] 96% | inhibition [6] 1.49% | RAM network inhibition [7] 4.47%

CCOC(=O)C1CCN(C(=O)c2oc3ccc(S(=O)(=O)N4CCCCCC4)cc3c2C)CC1
inactive: growth inhibition [1] 0.58% | growth inhibition [2] -20.9% | viability increase [3] -3.23% | viability [4] 72.8% | viability [5] 78.9% | inhibition [6] 1.73% | RAM network inhibition [7] 0.3%

Cc1cc(NS(=O)(=O)c2ccc(NC(=O)CCCC(=O)O)cc2)nc(C)n1
inactive: growth inhibition [1] -5.33% | growth inhibition [2] -3.05% | viability increase [3] -1.07% | viability [4] 102% | viability [5] 92.2% | inhibition [6] -0.135% | RAM network inhibition [7] 3.87%

OC(C#CCN1CCOCC1)c1cccs1 (stereo unspecified)
inactive: growth inhibition [1] -5.03% | growth inhibition [2] 2.95% | viability increase [3] -0.71% | viability [4] 102% | viability [5] 98.4% | inhibition [6] 2.15% | RAM network inhibition [7] 4.66%

CCOC(=O)c1cc2c(=O)n3cccc(C)c3nc2n(CCCOC)c1=NC(=O)c1cccnc1
inactive: growth inhibition [1] -11.3% | growth inhibition [2] -9.9% | viability increase [3] -4.94% | viability [4] 92.5% | viability [5] 92.2% | inhibition [6] 0.515% | RAM network inhibition [7] 6.01%

CC1CC(C)CN(S(=O)(=O)c2cccc3cccnc23)C1 (stereo unspecified)
inactive: growth inhibition [1] -4.23% | growth inhibition [2] -6.44% | viability increase [3] -4.51% | viability [4] 87.9% | viability [5] 94.9% | inhibition [6] -0.45% | RAM network inhibition [7] 1.83%

Cc1cc(C(C)(C)C)oc1C(=O)Nc1ccc(CC(=O)O)cc1
inactive: growth inhibition [1] -5.71% | growth inhibition [2] 6.31% | viability increase [3] 1.52% | viability [4] 100% | viability [5] 98.9% | inhibition [6] 1.31% | RAM network inhibition [7] 3.99%

COc1cc(CNC(=O)OCC(C)C)cc(OC)c1OC
inactive: growth inhibition [1] -11.4% | growth inhibition [2] -20.8% | viability increase [3] -0.03% | viability [4] 99.7% | viability [5] 99% | inhibition [6] 0.19% | RAM network inhibition [7] -0.93%

CCCn1cc(S(=O)(=O)CC(=O)Nc2ccc(OC)cc2OC)c2ccccc21
inactive: growth inhibition [1] -7.84% | growth inhibition [2] 6.44% | viability increase [3] -1.59% | viability [4] 97.9% | viability [5] 96.4% | inhibition [6] 2.81% | RAM network inhibition [7] -0.12%

CC(C)(C)SCCNS(=O)(=O)c1ccccc1
inactive: growth inhibition [1] -8.9% | growth inhibition [2] 6.57% | viability increase [3] -0.28% | viability [4] 99.8% | viability [5] 93.4% | inhibition [6] 2.52% | RAM network inhibition [7] 3.01%

Cc1c(C(=O)NCC(C)C)sc2nc(-c3ccc(F)cc3)cn12
inactive: growth inhibition [1] -13.9% | growth inhibition [2] -12% | viability increase [3] 1.99% | viability [4] 111% | viability [5] 103% | inhibition [6] 2.99% | RAM network inhibition [7] 10.7%

O=C(COc1cccc2ccccc12)N1CCN(c2ccccc2)CC1
inactive: growth inhibition [1] -6.48% | growth inhibition [2] -22% | viability increase [3] 1.21% | viability [4] 90.8% | viability [5] 89% | inhibition [6] 2.06% | RAM network inhibition [7] 11.7%

COc1ccc(-n2nc3c(c2NC(=O)c2ccc(Br)cc2)CS(=O)C3)cc1 (stereo unspecified)
inactive: growth inhibition [1] -4.15% | growth inhibition [2] 4.82% | viability increase [3] -2.41% | viability [4] 85.3% | viability [5] 91.5% | inhibition [6] 0.805% | RAM network inhibition [7] 2.87%

CC(C)n1c(CCCO)nc2ccccc21
inactive: growth inhibition [1] -11.3% | growth inhibition [2] -5.23% | viability increase [3] -1.64% | viability [4] 95.7% | viability [5] 88.1% | inhibition [6] 0.93% | RAM network inhibition [7] 0.19%

COc1ccc(C2=NOC(C(=O)Nc3cc(C)nn3-c3ccccc3)C2)cc1OC (stereo unspecified)
inactive: growth inhibition [1] -14.9% | growth inhibition [2] -31.2% | viability increase [3] -0.06% | viability [4] 103% | viability [5] 97.1% | inhibition [6] 1.11% | RAM network inhibition [7] 1.36%

CC1CCN(C(=O)CNC(=O)Cn2ccc3ccccc3c2=O)CC1
inactive: growth inhibition [1] -9.29% | growth inhibition [2] -0.685% | viability increase [3] -1.73% | viability [4] 98.2% | viability [5] 94.1% | inhibition [6] 0.755% | RAM network inhibition [7] 1.67%

CCCNC(=O)NCCc1c(C)[nH]c2ccccc12
inactive: growth inhibition [1] 4.3% | growth inhibition [2] -9.91% | viability increase [3] -3.16% | viability [4] 99.8% | viability [5] 99% | inhibition [6] 1.35% | RAM network inhibition [7] 1.69%
